# LMPTP inh – LMPTP phosphatase inhibitors, primary screen, biochemical, fluorescence intensity, uHTS; Low molecular weight phosphotyrosine protein phosphatase (Homo sapiens), P24666; recombinant LMPTP-A, OMFP fluorogenic substrate; inhibition, % at 20 µM; 360,000 tested, 0.22% active;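 active = compounds that cut the enzyme signal by at least half of the control window in the single-dose screen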;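 note: plate controls were DMSO wells with enzyme plus substrate for no effect and substrate without enzyme for full effect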
# Target sequence (P24666 whole entry, looked up): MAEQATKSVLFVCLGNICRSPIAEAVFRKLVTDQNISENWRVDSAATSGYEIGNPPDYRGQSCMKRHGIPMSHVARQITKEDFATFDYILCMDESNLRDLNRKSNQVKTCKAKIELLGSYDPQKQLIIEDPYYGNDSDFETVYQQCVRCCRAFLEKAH
#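 material = LMPTP-A | quantity = 0.625 nM enzyme | reagent = OMFP substrate, 400 µM final | buffer or medium = Bis-Tris pH 6.0, DTT, detergent | detection = endpoint fluorescence intensity from OMFP dephosphorylation | dosing = single 20 µM dose | read-out basis = % inhibition relative to no-enzyme and uninhibited control wells | control set = no-enzyme and uninhibited controls | timing = 50 min at room temperature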
# Scp-1 inhibitor – Scp-1 phosphatase inhibitors, primary screen, biochemical, colorimetric, uHTS; Recombinant Scp1, phosphopeptide, malachite green phosphate absorbance; 340,000 tested, 0.88% active; Carboxy-terminal domain RNA polymerase II polypeptide A small phosphatase 1 (Homo …; inhibition, % at 20 µM;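 active = inhibition above about 50% at 20 µM, limit read from the data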;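 note: plate controls were DMSO wells with enzyme for no effect and wells lacking enzyme for full effect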
# Target sequence (Q9GZU7 76-261 limits assumed): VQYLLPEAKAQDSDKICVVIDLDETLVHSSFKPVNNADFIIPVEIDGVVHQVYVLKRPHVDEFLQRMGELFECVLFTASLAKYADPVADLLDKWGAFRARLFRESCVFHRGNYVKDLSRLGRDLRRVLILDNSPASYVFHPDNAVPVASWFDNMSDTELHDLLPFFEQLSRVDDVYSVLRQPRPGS
#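 assay system = SCP-1 phosphatase catalytic domain, residues 76-261 | buffer or medium = 50 mM Tris acetate pH 5.5, 0.005% Tween-20, 10 mM MgCl2 | incubation = enzyme reaction 45 min at room temperature, colour 5 min, stabilisation 30 min | signal = Phosphate-binding colour reagent, absorbance read at 630 nm | measure = % inhibition at 20 µM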
# DNMT1 block – human DNMT1 methyltransferase inhibitors, primary screen, biochemical, molecular beacon, fluorescence, HinP1I cleavage, uHTS. DNA (cytosine-5)-methyltransferase 1 (Homo sapiens), P26358. 360,000 tested, 0.83% active. inhibition (reported as % activation of signal), % at 10 µM; in the data active = inhibition above about 50%
# STEP block – STEP phosphatase inhibitors, primary screen, biochemical, fluorescence intensity, uHTS; Tyrosine-protein phosphatase non-receptor type 5 (Homo sapiens), P54829; recombinant STEP, OMFP fluorogenic substrate; inhibition, % at 20 µM; 360,000 tested, 0.25% active; AID 588621, 2011;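 active = inhibition at 20 µM, scaled per plate between control wells, above about 37%, limit read from the data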;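 note: 0% = DMSO with enzyme and substrate and 100% = substrate only without enzyme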
#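 Assay system: isolated STEP enzyme / Timing: 20 min at room temperature, dark / Doses: 20 µM, 1% DMSO / Technique: fluorescence intensity, excitation 480 nm, emission 540 nm / Reagent: fluorogenic phosphatase substrate OMFP at 25 µM final / Measure: percent inhibition scaled to no-enzyme and uninhibited-enzyme controls, plate-pattern corrected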
# SUMO1 PPI mod – modulators of SUMO1 protein-protein interactions, primary screen, biochemical, uHTS; inhibition, % at 20 µM; AID 602429, 2012; 360,000 tested, 0.33% active; SUMO1 binding to a labelled peptide, TR-FRET, 1 h; in the data active = inhibition above about 37%
# Target sequence (P63165 whole entry, looked up): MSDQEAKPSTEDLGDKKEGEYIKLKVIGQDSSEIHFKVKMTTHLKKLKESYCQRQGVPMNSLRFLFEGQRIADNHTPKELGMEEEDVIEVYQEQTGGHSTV
# DNMT1 interf DR – spectral interference with molecular beacon fluorescence, dose response, artefact control for DNMT1 inhibitor project, biochemical, fluorescent molecular beacon. AID 602382, 2012. 200 tested, under 10 active. spectral interference counter-screen. shares compounds with DNMT1 block. IC50, µM; call rule not given here
# DNMT1 confirm – DNMT1 methyltransferase inhibitor retest, confirmation, biochemical, molecular beacon, fluorescence, single concentration; shares compounds with DNMT1 block; inhibition, % at 10 µM; 2,300 tested, 8% active; DNMT1 molecular beacon HinP1I cleavage; AID 602385, 2012;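 active = average inhibition of at least 30% in the single-concentration confirmation test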
# Beacon interf – shows spectral interference in the DNMT1 beacon assay; shares compounds with DNMT1 block; DNMT1 molecular beacon spectral interference counterscreen, fluorescence 485/520; activation (fluorescence interference), % at 10 µM; 2,300 tested, 1% active; AID 602387;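 active = activation of at least 30% at 10 µM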;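 note: DNMT1 catalytic domain with a HinP1I cleavage step and a FAM/dabcyl DNA beacon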
# The depositor's hits bear a star; x = not tested or not shown. This is a sample that favours compounds with a hit; in the whole collection about 1.7% have one here.
SMILES,LMPTP inh,Scp-1 inhibitor,DNMT1 block,STEP block,SUMO1 PPI mod,DNMT1 confirm,Beacon interf,others
C[C@@H]1COC(=O)[C@@H](Cc2ccc(F)cc2)C/C=C\C[C@H](CC(=O)N(CCO)Cc2ccccc2)C(=O)N1,3.5,-2.1,8.3,1.8,-4.0,x,x,
Cc1ccc2cc(C#N)c(SCC(=O)NNC(=O)Cc3ccccc3)nc2c1,-0.1,0.0,44.9,-1.2,-4.5,-1.2,-5.2,
CS(=O)(=O)c1cnc(-c2cccnc2)nc1N,1.2,-5.2,-1.4,-1.3,1.7,x,x,
COc1ccc(OC)c(S(=O)(=O)NC(=O)C2(C)CCN2C(=O)c2ccco2)c1 (centres undefined),-2.4,x,0.3,-2.4,4.5,x,x,
O=C(Cc1cccs1)Nc1ccc(S(=O)(=O)Nc2ncccn2)cc1,6.0,24.9,68.5*,-2.9,10.2,13.5,-0.3,
Cc1cc(C)cc(-n2c3nc4ccccc4nc3c3c(=O)n(Cc4ccco4)cnc32)c1,56.3*,4.6,98.1*,2.0,-0.2,-0.1,-3.8,
COc1ccc(-c2nc(CCNC(=O)c3ccco3)cs2)cc1OC,17.0,-0.3,83.5*,-1.0,-4.2,-0.1,1.5,
COc1ccc(/C=C/C(=O)NC(=S)Nc2cc3oc4ccccc4c3cc2OC)cc1,0.6,0.7,57.1*,0.4,4.6,0.4,-10.1,
COc1ccc(NC(=O)C2Cc3c(-c4ccco4)ccnc3O2)cc1OC (centres undefined),1.1,x,89.8*,-0.7,-1.1,0.6,1.7,
COC(=O)[C@@]12C[C@@H](CC(=O)N3CCSCC3)C(=O)N(Cc3ccc4c(c3)OCO4)C1=CCC(C)(C)C2,0.0,x,x,x,-3.0,x,x,
Cc1cc(=O)oc2c3c(cc(OCC(=O)NC(Cc4ccc(Cl)cc4)C(=O)O)c12)OC(C)(C)CC3 (centres undefined),-1.4,4.1,97.8*,-1.6,14.6,1.2,-0.4,
CCOc1nc2cnccc2n(CC(=O)Nc2cccc(C)c2C)c1=O,-1.8,-4.5,0.2,-0.2,3.2,x,x,
COc1ccc(Br)cc1/C=N/n1nnnc1N,-0.8,-6.5,53.2*,0.6,-22.3,-0.1,19.6,
CCCCCCc1c(C)c2ccc(OCC(=O)N[C@@H](Cc3ccccc3)C(=O)O)cc2oc1=O,1.6,36.6,60.6*,-1.0,13.7,3.9,-3.5,
COc1ccc(Cc2c(-c3ccco3)nc3ccc(Cl)cn23)c(C)c1,8.1,x,83.9*,2.4,4.1,2.8,0.3,
Cc1ccc(/C=c2\sc3nc(-c4cccs4)nn3c2=O)o1,1.3,24.5,57.3*,-2.0,2.5,2.3,3.5,
O=C(NC1CCCCC1)C(C1CC1)n1c(=O)c(-c2ccccc2)nc2ccccc21 (centres undefined),-0.1,x,x,x,-8.2,x,x,
CCCS(=O)(=O)NC(=O)C1(C)CCN(C(=O)c2ccc(F)c(Cl)c2)C1 (centres undefined),-1.0,x,2.7,-3.3,-0.4,x,x,
Cc1ccccc1N(C(=O)Cc1ccsc1)C(C(=O)NC1CCCCC1)c1ccc(F)cc1 (centres undefined),-0.4,-2.7,59.2*,-2.8,1.5,1.2,0.9,
O=C(CSc1nnc(SCc2ccccc2Cl)s1)N/N=C/c1c[nH]c2ccccc12,2.0,-1.2,16.7,-3.4,1.0,x,x,
CC1=C(C(=O)OC(C)C)C(c2ccc(Cl)cc2)n2c(sc(=Cc3ccc(OCC(=O)O)cc3)c2=O)=N1 (centres undefined),87.9*,x,104.0*,87.3*,105.9*,105.2*,-1.2,DNMT1 interf DR=>99

# Source: PubChem (Sanford-Burnham Center for Chemical Genomics)
